Test results from ChEMBL document CHEMBL1156756, “4-Oxo-beta-lactams (azetidine-2,4-diones) are potent and selective inhibitors of human leukocyte elastase” (J Med Chem, 2010).
Calls of active or inactive are those of the source. The calls are words filed in the database; no cut-off is given here.

Columns and labels:
[1] = molecular target: T1, Myeloblastin (Homo sapiens) (UniProt P24158); experiment: Inhibition of human proteinase 3
T1 sequence (whole entry): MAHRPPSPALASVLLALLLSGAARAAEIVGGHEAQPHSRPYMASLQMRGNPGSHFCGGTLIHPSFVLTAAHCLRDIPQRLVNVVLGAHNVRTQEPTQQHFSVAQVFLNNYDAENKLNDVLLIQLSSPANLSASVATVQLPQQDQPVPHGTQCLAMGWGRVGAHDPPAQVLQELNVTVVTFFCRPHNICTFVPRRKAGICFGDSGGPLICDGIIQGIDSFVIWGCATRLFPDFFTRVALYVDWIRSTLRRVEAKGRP
Outline: (§1)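 Proteinase 3 stock (325 nM in 0.05 M acetate pH 6, 150 mM NaCl) mixed at 25 °C with inhibitor in DMSO and MeOSuc-Ala-Ala-Pro-Val-p-nitroanilide (stock 50 mM in DMSO) in 0.1 M HEPES pH 7.2. A410 followed for 20 000 s. Progress curves fitted to slow-binding equations. Uninhibited controls ran linearly.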

Papain (Carica papaya) = molecular target: T2, Papain (Carica papaya) (UniProt P00784); experiment: Inhibition of papaya papain at 60 uM
T2 sequence (whole entry): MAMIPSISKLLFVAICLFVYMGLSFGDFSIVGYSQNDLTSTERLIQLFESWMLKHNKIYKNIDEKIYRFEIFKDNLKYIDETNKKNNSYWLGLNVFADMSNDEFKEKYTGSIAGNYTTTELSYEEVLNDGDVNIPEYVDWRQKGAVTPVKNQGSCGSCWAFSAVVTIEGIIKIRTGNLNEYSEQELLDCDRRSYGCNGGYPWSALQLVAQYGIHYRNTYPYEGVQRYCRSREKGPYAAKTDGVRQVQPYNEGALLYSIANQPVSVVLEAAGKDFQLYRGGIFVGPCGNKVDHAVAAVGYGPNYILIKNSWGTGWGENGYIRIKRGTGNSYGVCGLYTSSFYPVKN
Outline: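 Incubation method. Activated papain was held with inhibitor at 25 °C in 50 mM potassium phosphate pH 7.0 with 2.5 mM EDTA. At intervals, aliquots were assayed with BAPA substrate (stock 10 mM in DMSO) in the same buffer, reading A410 for 4 min. Inhibitor-free controls were run in parallel.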

[2] = molecular target: T3, Cathepsin G (Homo sapiens) (UniProt P08311); experiment: Inhibition of human cathepsin G at 60 uM
T3 sequence (whole entry): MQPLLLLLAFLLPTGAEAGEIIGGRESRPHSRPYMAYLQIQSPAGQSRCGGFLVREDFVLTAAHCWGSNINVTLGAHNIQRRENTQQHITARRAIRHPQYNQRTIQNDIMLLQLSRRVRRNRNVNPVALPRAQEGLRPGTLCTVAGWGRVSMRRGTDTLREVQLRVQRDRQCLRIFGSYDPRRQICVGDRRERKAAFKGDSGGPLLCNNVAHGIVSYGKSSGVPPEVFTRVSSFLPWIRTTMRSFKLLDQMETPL
Outline: (§2)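 Cathepsin G stock (680 nM in 0.05 M acetate, pH 5.5) mixed at 25 °C with inhibitor in DMSO and Suc-Ala-Ala-Pro-Phe-p-nitroanilide (stock 42.5 mM in DMSO) in 0.1 M HEPES pH 7.5. A410 recorded continuously for 20 min. Progress curves fitted with slow-binding kinetics. Uninhibited controls ran linearly. Highest concentration tested 60 μM.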

[3] = Stability in human plasma assessed as half life at pH 7.4
[4] = Chemical stability in phosphate buffer assessed as half life at pH 7.4; format: physicochemical
[5] = molecular target: T3, Cathepsin G (Homo sapiens); experiment: Inhibition of human cathepsin G; outline: as §2
[6] = molecular target: T1, Myeloblastin (Homo sapiens); experiment: Inhibition of human proteinase 3 at 60 uM; outline: as §1
[7] = molecular target: T1, Myeloblastin (Homo sapiens); experiment: Inhibition of human proteinase 3 at 10 uM; outline: as §1

| Structure (SMILES) | Activity ([1]; TDE = time-dependent effect) | Activity (Papain (Carica papaya)) | further results |
| --- | --- | --- | --- |
| CCC1(CC)C(=O)N(c2cccnc2)C1=O | tde | – | – |
| CC1(C)C(=O)N(Cc2ccccc2)C1=O | tde | – | – |
| CCC1(Cc2ccccc2)C(=O)N(c2ccccc2)C1=O | – | inactive | Activity [1]: 20.2 M⁻¹ s⁻¹; Activity [2]: inactive |
| CCC1(CC)C(=O)N(c2ccccc2CSc2nccn2C)C1=O | tde | – | – |
| CC1(C)C(=O)N(c2ccccc2)C1=O | tde | – | – |
| CCOC(=O)CN1C(=O)C(CC)(CC)C1=O | tde | – | – |
| CCC1(CC(C)C)C(=O)N(c2ccccc2)C1=O | tde | – | – |
| CCC1(CC)C(=O)N(Cc2ccccc2)C1=O | tde | – | – |
| CC1(C)C(=O)N(c2ccc(Cl)cc2)C1=O | tde | – | – |
| CCC1(CC)C(=O)N(c2cccc3ccccc23)C1=O | – | inactive | Activity [5]: 35.6 M⁻¹ s⁻¹ |
| CCC1(CC)C(=O)N(c2ccccc2)C1=O | tde | – | – |
| CCC1(CC)C(=O)N(c2ccccc2C)C1=O | tde | – | – |
| CC1(Cc2ccccc2)C(=O)N(c2ccccc2)C1=O | – | inactive | inhibition [6]: 22%; Activity [2]: inactive |
| CCCCC1(CC)C(=O)N(c2ccccc2)C1=O | – | inactive | Activity [5]: 47.3 M⁻¹ s⁻¹ |
| CCC1(CC)C(=O)N(c2ccccc2CSc2nc3ccccc3s2)C1=O | tde | – | half-life [3]: 96 min; half-life [4]: 2220 min |
| CCC1(CC)C(=O)N(c2ccc(C#N)cc2)C1=O | – | inactive | Activity [5]: 36.5 M⁻¹ s⁻¹; inhibition [7]: 16% |
| CCC1(CC)C(=O)N(c2ccc(C)nc2)C1=O | tde | – | – |

Further lines, with some results ahead:

| Activity ([1]; TDE = time-dependent effect) | Activity (Papain (Carica papaya)) | Structure (SMILES) | further results |
| --- | --- | --- | --- |
| tde | – | CCC1(CC)C(=O)N(c2ccc(C)cc2)C1=O | – |
| tde | – | CCC1(CC)C(=O)N(c2ccc(Cl)cc2)C1=O | – |
| – | inactive | CCC1(CC)C(=O)N(c2ccccc2CSc2nc3ccccc3o2)C1=O | Activity [1]: 361 M⁻¹ s⁻¹; Activity [2]: inactive |
| – | inactive | CCC1(CC)C(=O)N(c2ccc(CSc3nc4cc(C(=O)O)ccc4o3)cc2)C1=O | Activity [1]: 689 M⁻¹ s⁻¹; Activity [2]: inactive |
| – | inactive | CCC1(CC)C(=O)N(c2ccc(CSc3nc4ccccc4o3)cc2)C1=O | Activity [1]: 29.6 M⁻¹ s⁻¹; Activity [2]: inactive |
| tde | – | CCC1(CC)C(=O)N(c2ccccc2CSc2nnc(-c3ccccc3)o2)C1=O | – |
| tde | – | CCC1(CC)C(=O)N(c2ccc(CSc3nnc(-c4ccccc4)o3)cc2)C1=O | – |
| tde | – | CCC1(CC)C(=O)N(c2ccc(CSc3nc4ccccc4s3)cc2)C1=O | half-life [3]: 24 min; half-life [4]: 600 min |
| tde | – | CCC1(CC)C(=O)N(c2ccc(OC)cc2)C1=O | – |
| – | inactive | CCC1(CC)C(=O)N(c2ccc(CSc3nc4ccccc4s3)nc2)C1=O | half-life [3]: 12 min; Activity [1]: 4080 M⁻¹ s⁻¹; half-life [4]: 780 min; Activity [2]: inactive |
| – | inactive | CCC1(CC)C(=O)N(c2ccc(CSc3ccccc3)cc2)C1=O | Activity [1]: 122 M⁻¹ s⁻¹ |
